High-throughput results deposited in PubChem by several laboratories.
Hits are enriched below; roughly 4.8% of the tested compounds scored in any of these assays.
Beta cell apopt: inhibitors of cytokine-induced beta cell apoptosis, primary screen, luminescence; INS-1E cytokine-induced death, ATP luminescence, 48 h; percent of positive-control rescue, neutral wells zero; protection from apoptosis, % (test concentration not listed); 300,000 compounds, 0.8% hits;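 active = Every replicate reaches about 75%, or at least half do and their mean reaches it too, limit read from the data; inconclusive = At least half of replicates reach the limit but their mean does not; inactive = Under half of replicates reach the limit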;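 also: 0% = cytokine-treated negative control wells and 100% = positive control rescue; higher means more ATP so stronger rescue from cytokine killing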
SKKanGAS inh: S. pyogenes SKKanGAS growth inhibitors in kanamycin, primary screen, streptokinase expression inhibitor project, SKKanGAS strain, BacTiter-Glo luminescence. 300,000 compounds, 1.3% hits. inhibition, % at 7.5 µM. 6 h;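 active = mean replicate score, as percent of positive control median, at least 50; inconclusive = mean below 50 but one replicate at or above 50; inactive = mean and every replicate below 50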;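 also: strain carries kanamycin resistance gene driven by streptokinase promoter and grows in 40 µg/ml kanamycin; loss of luminescence reflects streptokinase promoter inhibition or plain growth inhibition; 0% = median of DMSO wells and 100% = positive control at its reference dose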
Mdm2 MdmX PPI: inhibitors of human Mdm2-MdmX association, primary screen, cell-based, luminescence, split luciferase, SaOS-2, uHTS | Protein Mdm4 (Homo sapiens) + E3 ubiquitin-protein ligase Mdm2 (Homo sapiens), … | SaOS-2 split-luciferase Mdm2/MdmX complementation | inhibition, % at 8 µM | 330,000 compounds, 3% hits | AID 485346, 2010;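 active = inhibition of at least 50% at 8 µM in the primary screen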
UPR XBP1 act: activators of adaptive XBP1 UPR arm, primary screen, cell-based, CHO-XBP1 luciferase reporter, luminescence, uHTS; 330,000 compounds, 0.33% hits; activation, % at 20 µM; IRE1-XBP1 UPR activation; percent of tunicamycin response, DMSO as zero;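 active = versus positive control, 20 µM dose yields 30% or more activation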;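 also: 100% = tunicamycin at 10 µg/mL and 0% = DMSO only wells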
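assay system = CHO-XBP1 luciferase reporter cells | amount = 1000 cells/well | buffer or medium = F12 plus 10% FBS | compound dosing = single point, 20 µM final compound, 1% DMSO | incubation = 16-18 h cell attachment at 37 °C, then 6 h compound exposure | detection = Steady-Glo luminescence read | controls = tunicamycin 10 µg/mL and vehicle-only wells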
CHOP UPR activ: activators of apoptotic CHOP UPR arm, primary screen, cell-based, CHO-CHOP luciferase reporter, luminescence, uHTS; UPR activation; percent of tunicamycin response over DMSO baseline; activation, % at 10 µM; 330,000 compounds, 0.34% hits;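 active = at 10 µM dose, activation of 40% or more, normalized to positive control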;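 also: 100% = tunicamycin at 10 µg/mL and 0% = DMSO alone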
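System: CHO CHOP reporter cells. Amount: 500 cells per well. Buffer or medium: F12 medium, 10% FBS. Compound dosing: one dose, 10 µM in 0.5% DMSO. Incubation: 6 h compound exposure at 37 °C after overnight seeding. Technique: Steady-Glo luciferase luminescence. Benchmarks: tunicamycin and DMSO controls.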
CSC inhib: cancer stem cell viability inhibitors, primary screen, luminescence | cancer stem cell-like cells viability | inhibition, % at 7.5 µM | 300,000 compounds, 1.1% hits | AID 2717, 2010; in the data active = inhibition above about 75%; inconclusive = no clear call, values can overlap the other calls; tested in HMLE shEcad cells
UPR CHOP confirm: activators of apoptotic CHOP UPR arm, confirmation, cell-based, CHO-CHOP luciferase reporter, single concentration. 1,000 compounds, 64% hits. CHO-CHOP cells, CHOP-luciferase reporter luminescence; percent of tunicamycin response, DMSO as zero. shares compounds with CHOP UPR activ. AID 463112, 2010. activation, % at 10 µM; in the data active = activation above about 33%;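 also: 0% = DMSO wells and 100% = tunicamycin 10 µg/mL wells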
Numbers without * were called inactive.

Screening O=C1CC(c2cccc(Cl)c2)CC(O)=C1C=Nc1cccc(Cl)c1 (stereo not drawn) returned Beta cell apopt -5.2, SKKanGAS inh 7.9, Mdm2 MdmX PPI 41.6, UPR XBP1 act -0.1, CHOP UPR activ 51.8*, CSC inhib 7.9 and UPR CHOP confirm 3.3.
CCNC(=S)N1CCN(C(=O)C(Cc2ccccc2)NC(C)=O)CC1 (stereo not drawn) was read as Beta cell apopt -4.6, Mdm2 MdmX PPI -9.3, UPR XBP1 act -4.3, CHOP UPR activ 52.3*, CSC inhib -9.4 and UPR CHOP confirm -0.3.
Screening COCCn1c(C)cc(C(=O)COc2ccc(N(C)S(=O)(=O)c3ccc(C)cc3)cc2)c1C returned Beta cell apopt 16.9, Mdm2 MdmX PPI 8.2, UPR XBP1 act -4.3 and CHOP UPR activ 1.0.
CCCN(CCC)C(=O)c1cc([N+](=O)[O-])cc2c1-c1ccc([N+](=O)[O-])cc1C2=C(C#N)C#N was read as Beta cell apopt inconclusive, SKKanGAS inh 7.9, Mdm2 MdmX PPI 24.4, UPR XBP1 act -2.2, CHOP UPR activ 334.7*, CSC inhib 51.8 and UPR CHOP confirm 201.4*.
Cc1cc(C(=O)c2ccccc2)c(NC(=O)CCl)s1 was read as Beta cell apopt 11.6, SKKanGAS inh -1.6, Mdm2 MdmX PPI 26.2, UPR XBP1 act 2.7, CHOP UPR activ 44.7*, CSC inhib 22.1 and UPR CHOP confirm 3.6.
For COc1cc(C(=O)Sc2ccc(Cl)cc2)cc(OC)c1OC the results were SKKanGAS inh -4.4, Mdm2 MdmX PPI 9.2, UPR XBP1 act 21.3, CHOP UPR activ 54.6*, CSC inhib 18.8 and UPR CHOP confirm 72.8*.
Screening NC(=O)C1CCN(C2=C(Cl)C(=O)c3ccccc3C2=O)CC1 returned Beta cell apopt 14.8, SKKanGAS inh -8.2, Mdm2 MdmX PPI 11.9, UPR XBP1 act 3.9, CHOP UPR activ 393.6*, CSC inhib 85.3* and UPR CHOP confirm -10.3.
Screening CCOc1ccc(NS(=O)(=O)c2cc(C(=O)N3CCN(c4ccccc4O)CC3)ccc2Cl)cc1 returned Mdm2 MdmX PPI 25.0, UPR XBP1 act -2.0 and CHOP UPR activ 2.0.
C=CCN(Cc1ccc(Cl)s1)C(=O)c1ccc(F)c(S(=O)(=O)N2CCOCC2)c1 was read as Beta cell apopt 2.6, Mdm2 MdmX PPI 27.2, UPR XBP1 act 0.2, CHOP UPR activ -0.7 and CSC inhib -2.0.
CC1CCN(C(=O)CCNS(=O)(=O)c2ccc3c(c2)c(=O)n(C)c(=O)n3C)CC1 was read as Beta cell apopt -8.8, SKKanGAS inh -2.6, Mdm2 MdmX PPI 4.7, UPR XBP1 act -8.0, CHOP UPR activ -2.6 and CSC inhib -11.8.
For Cc1ccc(C(C[N+](=O)[O-])Sc2ccc(N)cc2)cc1 (stereo not drawn) the results were Beta cell apopt 19.3, SKKanGAS inh -1.4, Mdm2 MdmX PPI 45.5, UPR XBP1 act -4.4, CHOP UPR activ 117.1*, CSC inhib 65.3 and UPR CHOP confirm -6.5.
COc1cc(C(=S)N2CCOCC2)cc(OC)c1OC(=O)c1ccc(C)cc1 was read as Beta cell apopt -3.5, SKKanGAS inh -5.9, Mdm2 MdmX PPI 4.7, UPR XBP1 act -7.1, CHOP UPR activ -1.2 and CSC inhib -3.4.
COc1ccccc1CN1CCCC(CN(CCN(C)C)C(=O)c2ccc(C)cc2)C1 (stereo not drawn) was read as Beta cell apopt -2.5, SKKanGAS inh -1.9, Mdm2 MdmX PPI 19.3, UPR XBP1 act 1.0, CHOP UPR activ 1.5 and CSC inhib 14.5.
CC1=NNC(=O)/C1=C\c1cn(-c2ccccc2)nc1-c1ccc(F)cc1 was read as SKKanGAS inh -8.3.
`COc1cccc(N=Cc2c(O)c3ccccc3oc2=O)c1` gave Beta cell apopt -2.8, SKKanGAS inh 0.6, Mdm2 MdmX PPI 23.8, UPR XBP1 act 108.2*, CHOP UPR activ 100.7*, CSC inhib 27.2 and UPR CHOP confirm 52.2*.
Screening CCOC(=O)c1c(C)oc2c1c(C(c1cccnc1)N1CCCCC1)c(O)c1ccccc12 (stereo not drawn) returned Beta cell apopt -0.9, SKKanGAS inh 1.2, Mdm2 MdmX PPI -60.7, UPR XBP1 act 11.3, CHOP UPR activ 114.0*, CSC inhib 28.8 and UPR CHOP confirm 181.9*.
`O=C(CN1CCN(c2ccccn2)CC1)Nc1nc2ccccc2s1` gave Beta cell apopt 1.0, SKKanGAS inh 3.3, Mdm2 MdmX PPI 19.5, UPR XBP1 act -4.4, CHOP UPR activ 5.3 and CSC inhib -14.8.
Screening Cc1cc(C[n+]2cc(Cl)ccc2N)c2ncccc2c1 returned Beta cell apopt 1.6, SKKanGAS inh -5.6, Mdm2 MdmX PPI 32.5, UPR XBP1 act -1.2, CHOP UPR activ -1.6 and CSC inhib 4.9.
O=C(N/N=C/c1c[nH]c2ccccc12)c1cc(Br)ccc1O was read as SKKanGAS inh -0.5, Mdm2 MdmX PPI -14.2, UPR XBP1 act -0.1, CHOP UPR activ -0.2 and CSC inhib 1.1.
For C=CCOC(=O)c1sc(NC(=O)c2ccc(OC)cc2)nc1C the results were Beta cell apopt 4.8, SKKanGAS inh -5.2, Mdm2 MdmX PPI -2.5, UPR XBP1 act 4.8, CHOP UPR activ 43.2*, CSC inhib 58.6 and UPR CHOP confirm 0.3.
For O=C(Nc1ccc(NC(=O)c2ccc([N+](=O)[O-])o2)cc1Cl)c1ccco1 the results were Beta cell apopt 0.0, SKKanGAS inh 7.6, Mdm2 MdmX PPI 34.6, UPR XBP1 act -5.3, CHOP UPR activ 7.5 and CSC inhib 53.6.
Cc1ccccc1N1C(=O)C2CCCN2C1=S (stereo not drawn) was read as Beta cell apopt -1.2, Mdm2 MdmX PPI -4.4, UPR XBP1 act 0.5, CHOP UPR activ 1.7 and CSC inhib -12.9.
Screening O=C(Nc1ccc(N2CCOCC2)cc1)c1ccc([N+](=O)[O-])o1 returned Beta cell apopt -34.4, SKKanGAS inh 8.9, Mdm2 MdmX PPI 45.3, UPR XBP1 act -0.4, CHOP UPR activ 56.9* and UPR CHOP confirm 61.4*.
O=C(/C=C/c1cccnc1)c1ccc(NC(=O)c2cccc(Br)c2)cc1 was read as Beta cell apopt 8.9, SKKanGAS inh -4.3, Mdm2 MdmX PPI 8.4, UPR XBP1 act 9.7, CHOP UPR activ 91.3*, CSC inhib -3.0 and UPR CHOP confirm 196.8*.
